Measurements of several laboratories.
Lines come from different studies, so protocols differ.
Sample: plasma

CC(C)(C)N/[N+]([O-])=N/OC1CCN(c2ccc(C#N)cn2)CC1
half-life (male human; oral, single dose, healthy volunteers): 46 to 78 h

CO[C@H]1CC[C@H](N2C(=O)CNc3ncc(-c4ccc(C(C)(C)O)nc4)nc32)CC1
half-life (human; oral, 15 mg, patients): 3.35 h

CC(C)[C@](O)(c1ccc2cc(OC(F)F)c(OC(F)F)cc2c1)c1c[nH]nn1
half-life (female human; oral, 450 mg, single dose): 6.4 h

CCOc1ccc(Cc2cc([C@@H]3O[C@H](CO)[C@@H](O)[C@H](O)[C@H]3O)ccc2Cl)cc1
half-life (human; oral, 10 mg, multiple doses, steady state, healthy volunteers): 10.4 h

COc1ccc(-n2nc(C(N)=O)c3c2C(=O)N(c2ccc(N4CCCCC4=O)cc2)CC3)cc1
half-life (human; oral, 10 mg, single dose, healthy volunteers): 12.7 h

CC(C)(Sc1ccncc1-c1ccc(C#N)c2ccccc12)C(=O)O
half-life (male human; oral, 5 mg, single dose, fed, healthy volunteers): 12.7 h

Cc1nc(-c2cn3c(n2)-c2ccc(-c4cnn(C(C)(C)C(N)=O)c4)cc2OCC3)n(C(C)C)n1
half-life (human; oral, 2 mg, patients): 28.1 h

C[C@@H](c1ccc2nccn2c1)n1nnc2ncc(-c3cnn(C)c3)nc21
half-life (human; oral, 200 mg): 4.2 h

CCOc1cc2ncc(C#N)c(Nc3ccc(OCc4ccccn4)c(Cl)c3)c2cc1NC(=O)/C=C/[C@H]1CCCN1C
half-life (human; oral, 80 mg, single dose): 12.9 h

O=c1c(O)c(-c2ccc(O)c(O)c2)oc2cc(O)cc(O)c12
half-life (human; oral, 500 mg, single dose, fasted, healthy volunteers): 6.26 h

O=C(Nc1c(Cl)cncc1Cl)c1ccc(OC(F)F)c(OCC2CC2)c1
half-life (human; oral, 0.375 mg, single dose): 19.7 h

CC(C)n1cc(C#N)c2cc(-n3cc(C(=O)O)cn3)ccc21
half-life (human; oral, 100 mg, single dose, fasted, healthy volunteers): 6.6 h

Nc1cc(C(F)(F)F)c(-c2cc(N3CCOCC3)nc(N3CCOCC3)n2)cn1
half-life (human; oral, 100 mg/day, patients): 30.6 h

CO[C@H]1/C=C\C=C(/C)C(=O)NC2=CC(=O)C(NCCN(C)C)=C(C[C@@H](C)C[C@H](OC)[C@H](O)[C@@H](C)/C=C(\C)[C@@H]1OC(N)=O)C2=O
half-life (human; intravenous, 27 mg/m², patients, infusion): 22.5 h

C#C[C@]1(COP(=O)(O)OP(=O)(O)OP(=O)(O)O)O[C@@H](n2cnc3c(N)nc(F)nc32)C[C@@H]1O
half-life (human; oral, 15 mg, single dose): 161 h

CO[C@@H]1[C@H](OC(=O)N2CC(CCN3CCOCC3)C2)CC[C@]2(CO2)[C@H]1[C@@]1(C)O[C@@H]1CC=C(C)C
half-life (human; subcutaneous, 0.2 mg, single dose, healthy volunteers): 0.49 h

CS(=O)(=O)CCC#N
half-life (human; oral, 100 mg, multiple doses, once daily): 16 h

COc1ccc([C@@H]2CN(C(=O)[C@@H](O)CO)C[C@@]2(C)[C@@H](C)O)cc1OC1CN(c2ccc(C)cn2)C1
half-life (human; oral, 10 mg, single dose, healthy volunteers): 12.6 h

COc1cc(C(=O)NC2CCN(C)CC2)c(F)cc1Nc1ncc(C(F)(F)F)c(Oc2cccc3c2C(=O)N(C)C3)n1
half-life (human; oral, 200 mg, multiple doses, once daily, patients): 20.4 h

O=C(/C=C/c1cccc(S(=O)(=O)Nc2ccccc2)c1)NO
half-life (human; intravenous, 1900 mg/m², patients): 1.43 h

Cn1cc(-c2ccc(S(=O)(=O)[C@@H]3C[C@@H](C(=O)NC4(C#N)CC4)N(C(=O)C4(C(F)(F)F)CC4)C3)c(C(F)(F)F)c2)cn1
half-life (human; oral, 100 mg, single dose, fed, healthy volunteers): 8.8 h

Cc1cc(Nc2ncc(Cl)c(Nc3ccccc3S(=O)(=O)C(C)C)n2)c2c(c1C1CCN(C)CC1)C[C@@H](C)O2
half-life (human; oral, 160 mg, single dose, fed): 34.7 h

COCCOc1cnc2ccn([C@H](C)c3nnc4c(F)cc(-c5cnn(C)c5)cn34)c(=O)c2c1
half-life (human; oral, 300 mg, multiple doses, once daily, patients): 9.7 h

NS(=O)(=O)NCCNc1nonc1C(=NO)Nc1ccc(F)c(Br)c1
half-life (human; oral, 700 mg, multiple doses, twice daily, steady state, patients): 3 h

CC(C)(O)c1ccccc1-c1ccc2[nH]c(/C=C/c3ccc(C(F)(F)F)cc3)nc2c1
half-life (male human; oral, 2 mg, single dose, fasted, healthy volunteers): 47.8 h

COc1ccc(Oc2cc(N(C)CCOc3ccc(CC4SC(=O)NC4=O)cc3)ncn2)cc1 (stereo not drawn)
half-life (male human; oral, 0.5 mg, multiple doses, once daily, steady state): 7.06 h

CCNCCCNC/C=C\CNCCCNCC
half-life (human; intravenous, 50 mg, patients, infusion): 0.18 h

c1cnc2ccc(Nc3nc(NC4CC4)c4nc[nH]c4n3)cc2c1
half-life (human; oral, 100 mg/m², patients): 3.6 h

C[C@@H](Nc1cc(F)cc(F)c1)c1cc(C(=O)N(C)C)cc2c(=O)cc(N3CCOCC3)oc12
half-life (human; oral, 60 mg, patients): 5.2 h

CC(C)(O)c1cc(Nc2cc(Oc3cn(C4CC4)nc3C3CCOCC3)ccn2)ccn1
half-life (human; oral, patients): 6.7 h
